One may read the MIC80 as an inhibitory concentration at the 80% level, which refers to growth in some studies and to a panel of isolates in others. A higher MIC80 goes with weaker potency.

Series [1] is described as follows: Selectivity index, ratio of LD50 for human A549 cells to MIC80 for Cryptococcus neoformans H99. Particulars: read-out: Selectivity Index. The series is classed as toxicity. An outline of the steps: (§1)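 SI = LD₅₀/MIC₈₀. Cytotoxicity: A549 or HepG2 cells (DMEM, 10% FBS, passage 7, 10⁵ cells/well) adhered 14 h, then exposed to 0.03–128 μg/mL for 24 or 48 h at 37°C, 5% CO₂; MTT 4 h, formazan dissolved in DMSO, read at 570 nm. MIC₈₀ against C. neoformans from broth microdilution in HEPES-buffered YNB, pH 7.0.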

In series [2] the test system is Cryptococcus neoformans. Put plainly: Fungicidal activity against Cryptococcus neoformans H99 measured after 6 hrs by time-kill assay. The series is classed as functional, var grubii H99. The method in brief: (§2)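 Overnight C. neoformans washed in PBS and resuspended in HEPES-buffered YNB, pH 7.4. 2 × 10⁴ cells exposed to a range of drug concentrations in 10 mL with 0.5% DMSO final, at 37°C, 5% CO₂, shaking at 200 rpm. Aliquots sampled over 96 h, diluted and plated on YPD; CFU counted after 48 h at 30°C.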

Series [3] can be described thus: Selectivity index, ratio of LD50 for human HepG2 cells to MIC80 for Cryptococcus neoformans H99. The series is classed as toxicity. Particulars: read-out: Selectivity Index. The method in brief: as §1
In series [4] the test system is Cryptococcus neoformans. Put plainly: Antifungal activity against Cryptococcus neoformans H99 measured after 24 to 72 hrs. The series is classed as functional. Particulars: var grubii H99. The method in brief: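 Modified CLSI broth microdilution with inoculum per M27A3. Compounds were serially diluted 32 to 0.03 μg/mL. Media: C. neoformans in HEPES-buffered YNB without amino acids (pH 7.0, 2% glucose); Candida strains in YNB without ammonium sulfate or amino acids plus 1% asparagine (pH 7.0, 2% glucose); A. fumigatus in RPMI (pH 7.0, 2% glucose).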

For series [5], the system named is A549. Put plainly: Cytotoxicity against human A549 cells after 24 to 48 hrs by MTT assay. The series is classed as functional. Particulars: read-out: LD50 (the source's name). An outline of the steps:
(§3)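 A549 and HepG2 kept in DMEM with 10% FBS and 1% pen-strep. At passage 7, seeded at 10⁵ cells/well and allowed to adhere 14 h. Compound added at 0.03–128 μg/mL, untreated wells as controls. Incubation 37°C, 5% CO₂ for 24 or 48 h. MTT (5 mg/mL in PBS) added for 4 h, formazan dissolved in DMSO, OD570.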
Background: Tetrazolium assays rely on reduction of a dye to a coloured formazan, in cell work by metabolically active cells.

Series [6] has as its system HepG2. Put plainly: Cytotoxicity against human HepG2 cells after 24 to 48 hrs by MTT assay. Particulars: read-out: LD50 (the source's name). The series is classed as functional. The method in brief: as §3
Series [7] deals with Cryptococcus neoformans. Put plainly: Fungicidal activity against Cryptococcus neoformans H99 measured after 96 hrs by time-kill assay. The series is classed as functional, var grubii H99. The method in brief: as §2

Values after ≈ are worked out from the molar mass of the structure shown.

Consider `O=C(N/N=C/c1cc(Cl)cc(Cl)c1O)c1ccc(Br)cc1Br`, for which the selectivity ratio was found to be 128 in series [1] and 64 in series [3]. This molecule returned an MFC100 in series [2] of 0.5 µg/mL (≈ 1.07 µM). The MIC80 in series [4] was determined as 1 µg/mL (≈ 2.14 µM). For the same molecule, the CC50 was found to be 128 µg/mL (≈ 274 µM) in series [5] and 64 µg/mL (≈ 137 µM) in series [6].

Consider `O=C(N/N=C/c1ccc(Br)cc1O)c1cc(Br)ccc1Br`, for which the figures for the selectivity ratio in series [1] and in series [3] were 267 and 133, respectively. In series [2], this molecule returned an MFC100 of 0.25 µg/mL (≈ 0.524 µM). For the same molecule, the MIC80 in series [4] came out at 0.12 µg/mL (≈ 0.252 µM). Besides, the CC50 in series [5] was 32 µg/mL (≈ 67.1 µM); in series [6], 16 µg/mL (≈ 33.5 µM).

Turning to `O=C(N/N=C/c1cc(F)ccc1O)c1ccc(Br)cc1Br`, the selectivity ratio in series [1] and in series [3] was 16 throughout. Further, the MIC80 in series [4] stood at 1 µg/mL (≈ 2.4 µM). In series [7], this molecule showed an MFC100 of 2 µg/mL (≈ 4.81 µM). Further, the CC50 in series [5] and in series [6] was 16 µg/mL (≈ 38.5 µM) in each case.

For the molecule `O=C(N/N=C/c1cc(F)ccc1O)c1ccc(Br)cc1`, the selectivity ratio worked out at 8 in series [1] and 16 in series [3]. The MIC80 in series [4] was found to be 1 µg/mL (≈ 2.97 µM). The molecule also registered an MFC100 in series [7] of 4 µg/mL (≈ 11.9 µM). The figures for the CC50 in series [5] and in series [6] were 8 µg/mL (≈ 23.7 µM) and 16 µg/mL (≈ 47.5 µM), respectively.

In the case of `O=C(N/N=C/c1ccc(Br)cc1O)c1ccc(Br)cc1`, the selectivity ratio in series [1] came to 267; in series [3], 533. The MIC80 in series [4] came out at 0.06 µg/mL (≈ 0.151 µM). For the same molecule, the MFC100 in series [7] was found to be 0.25 µg/mL (≈ 0.628 µM). The CC50 turned out to be 16 µg/mL (≈ 40.2 µM) in series [5] and 32 µg/mL (≈ 80.4 µM) in series [6].

The values above are taken from ChEMBL document CHEMBL4334465, “SAR Studies on Aromatic Acylhydrazone-Based Inhibitors of Fungal Sphingolipid Synthesis as Next-Generation Antifungal Agents” (J Med Chem, 2019).
